Test results: ChEMBL document CHEMBL1156988, “Synthesis and antibacterial studies of binaphthyl-based tripeptoids. Part 1” (2010)

Columns and labels:
Enterococcus faecium [1] = assay: Antibacterial activity against vancomycin-resistant Enterococcus faecium 820 after 24 hrs; details: Enterococcus faecium, 820, 24 h
Staphylococcus aureus [2] = assay: Antibacterial activity against methicillin-resistant Staphylococcus aureus ATCC 43300 after 24 hrs; format: functional; details: ATCC 43300, 24 h
How it was run: (§1)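 Broth microdilution in cation-adjusted Mueller Hinton II broth, inoculum 1 × 10^6 CFU/mL. Inoculum was added 1:1 to twofold serial compound dilutions in triplicate wells. Plates were incubated 24 h at 37 °C. MIC was taken as the lowest dilution giving complete growth inhibition. Strains: wild type ATCC 6538P, Mu50 ATCC 700699, MRSA ATCC 43300.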

Staphylococcus aureus [3] = assay: Antibacterial activity against vancomycin intermediate Staphylococcus aureus after 24 hrs; format: functional
How it was run: as §1

Enterococcus faecium [4] = assay: Antibacterial activity against vancomycin-resistant clinical isolate Enterococcus faecium after 24 hrs; format: functional
[5] = system: Staphylococcus epidermidis; assay: Antibacterial activity against Staphylococcus epidermidis ATCC 700562 after 24 hrs; format: functional; details: ATCC 700562, 24 h
How it was run: (§2)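 Micro-broth dilution in cation-adjusted Mueller Hinton II broth, inoculum 1 × 10^6 CFU per mL, added to triplicate wells of twofold serially diluted compound. Incubated 24 h at 37 °C. MIC taken as the lowest dilution giving complete growth inhibition.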

Enterococcus faecium [6] = assay: Antibacterial activity against vancomycin-resistant Enterococcus faecium 449 after 24 hrs; details: Enterococcus faecium, 449, 24 h
Enterococcus faecium [7] = assay: Antibacterial activity against vancomycin sensitive clinical isolate Enterococcus faecium after 24 hrs; format: functional
Staphylococcus aureus [8] = assay: Antibacterial activity against Staphylococcus aureus 6538P after 24 hrs; format: functional
How it was run: as §2

Enterococcus faecium [9] = assay: Antibacterial activity against vancomycin-resistant Enterococcus faecium 243 after 24 hrs; details: Enterococcus faecium, 243, 24 h
Staphylococcus aureus [10] = assay: Antibacterial activity against methicillin sensitive Staphylococcus aureus after 24 hrs; format: functional
How it was run: as §1

Enterococcus faecium [11] = assay: Antibacterial activity against vancomycin-resistant Enterococcus faecium 987 after 24 hrs; details: Enterococcus faecium, 987, 24 h

CC(C)CCOc1ccc2ccccc2c1-c1c(OCC(=O)N[C@H](CCCCN)C(=O)N[C@@H](CCCNC(=N)N)C(=O)N[C@H](CC(C)C)C(=O)OCc2ccccc2)ccc2ccccc12.Cl.Cl
MIC (Enterococcus faecium [1]): 7.8 µg/mL | MIC (Staphylococcus aureus [2]): 6 µg/mL | MIC (Staphylococcus aureus [3]): 6 µg/mL | MIC (Enterococcus faecium [4]): 2 µg/mL | MIC [5]: 3 µg/mL | MIC (Enterococcus faecium [6]): 15.6 µg/mL | MIC (Enterococcus faecium [7]): 16 µg/mL | MIC (Staphylococcus aureus [8]): 3.9 µg/mL | MIC (Enterococcus faecium [9]): 15.6 µg/mL | MIC (Staphylococcus aureus [10]): 6 µg/mL | MIC (Enterococcus faecium [11]): 15.6 µg/mL
